Columns and labels:
[1] = target: T1, Diacylglycerol lipase-alpha (Homo sapiens, UniProt Q9Y4D2); assay: Inhibition of human recombinant DAGL-alpha-mediated sn-1-[14C]oleoyl-2-arachidonoyl-glycerol hydrolysis to 2-AG overexpressed in african green monkey COS7 cell membrane by scintillation counting; assay type: cell membranes, COS-7
T1 sequence (Q9Y4D2 whole entry): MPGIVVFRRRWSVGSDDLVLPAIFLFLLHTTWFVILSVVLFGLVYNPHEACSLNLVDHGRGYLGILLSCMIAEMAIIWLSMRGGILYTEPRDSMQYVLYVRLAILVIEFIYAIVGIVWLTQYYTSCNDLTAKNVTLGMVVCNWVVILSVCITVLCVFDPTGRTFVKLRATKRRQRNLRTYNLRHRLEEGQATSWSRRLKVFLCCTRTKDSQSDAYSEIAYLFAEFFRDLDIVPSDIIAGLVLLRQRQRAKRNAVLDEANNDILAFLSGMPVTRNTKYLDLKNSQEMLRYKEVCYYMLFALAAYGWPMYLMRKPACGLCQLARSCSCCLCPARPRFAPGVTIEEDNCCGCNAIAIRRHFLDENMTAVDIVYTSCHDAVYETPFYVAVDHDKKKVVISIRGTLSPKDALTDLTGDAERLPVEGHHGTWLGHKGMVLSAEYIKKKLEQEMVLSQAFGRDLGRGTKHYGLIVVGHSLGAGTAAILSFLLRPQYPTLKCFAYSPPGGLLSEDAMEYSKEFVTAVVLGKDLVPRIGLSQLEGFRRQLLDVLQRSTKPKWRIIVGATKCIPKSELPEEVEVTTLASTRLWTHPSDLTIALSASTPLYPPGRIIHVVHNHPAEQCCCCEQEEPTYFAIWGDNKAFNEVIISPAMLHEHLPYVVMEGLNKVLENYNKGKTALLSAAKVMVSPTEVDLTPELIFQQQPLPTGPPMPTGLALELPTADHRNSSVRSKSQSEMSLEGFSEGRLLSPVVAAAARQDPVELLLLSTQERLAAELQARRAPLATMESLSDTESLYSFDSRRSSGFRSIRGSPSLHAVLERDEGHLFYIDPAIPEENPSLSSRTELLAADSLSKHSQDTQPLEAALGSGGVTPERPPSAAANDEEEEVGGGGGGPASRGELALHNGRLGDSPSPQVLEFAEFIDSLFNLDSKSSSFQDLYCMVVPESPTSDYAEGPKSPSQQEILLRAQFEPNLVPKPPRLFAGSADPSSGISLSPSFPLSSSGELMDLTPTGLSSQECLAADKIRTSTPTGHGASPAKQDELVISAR

[2] = Inhibition of MAGL-mediated [14C]2-arachidonoyl glycerol hydrolysis to [3H]arachidonic acid in african green monkey COS cell cytosolic fraction by scintillation counting; assay type: cell-based, Chlorocebus aethiops; settings: in the assay text read “[3H]2-arachidonoyl glycerol” for “[14C]2-arachidonoyl glycerol”
Summary of the method: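 The 10000g cytosolic fraction of COS-7 cells, taken as the MAGL source, was incubated with 2-[3H]arachidonoylglycerol (1.0 mCi/mmol, 25 µM) in 50 mM Tris-HCl, pH 7.0, for 20 min at 37 °C. Products were separated by TLC. [3H]arachidonic acid was quantified by scintillation counting as the measure of activity.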

[3] = target: T2, Fatty-acid amide hydrolase 1 (Rattus norvegicus, UniProt P97612); assay: Inhibition of FAAH-mediated [14C]anandamide hydrolysis in rat brain membrane; assay type: cell membranes
T2 sequence (P97612 whole entry): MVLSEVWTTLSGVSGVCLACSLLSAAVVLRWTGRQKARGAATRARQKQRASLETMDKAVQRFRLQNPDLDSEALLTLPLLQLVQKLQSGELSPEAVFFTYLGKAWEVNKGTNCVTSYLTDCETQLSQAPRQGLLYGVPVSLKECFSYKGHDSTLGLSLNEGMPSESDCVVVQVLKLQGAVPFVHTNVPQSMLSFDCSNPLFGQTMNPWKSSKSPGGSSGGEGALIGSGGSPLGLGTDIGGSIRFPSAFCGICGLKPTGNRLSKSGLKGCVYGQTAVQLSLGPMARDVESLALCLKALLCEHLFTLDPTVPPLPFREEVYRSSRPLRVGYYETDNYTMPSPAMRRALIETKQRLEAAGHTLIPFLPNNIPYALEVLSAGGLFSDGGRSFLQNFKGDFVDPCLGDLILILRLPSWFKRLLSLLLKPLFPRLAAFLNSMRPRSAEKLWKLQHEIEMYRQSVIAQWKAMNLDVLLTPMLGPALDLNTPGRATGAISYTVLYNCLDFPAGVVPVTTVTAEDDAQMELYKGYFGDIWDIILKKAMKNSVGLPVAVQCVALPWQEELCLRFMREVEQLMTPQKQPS
Summary of the method: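 The mixture was extracted with 2 volumes of CHCl3/CH3OH 1/1. [14C]ethanolamine in the aqueous phase was measured by scintillation counting.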

[4] = target: Cannabinoid receptor 1 (Homo sapiens, UniProt P21554); assay: Displacement of [3H]CP-55940 from human recombinant CB1 receptor expressed in HEK293 cells by scintillation counting; assay type: cell-based
[5] = target: Cannabinoid receptor 2 (Homo sapiens, UniProt P34972); assay: Displacement of [3H]CP-55940 from human recombinant CB2 receptor expressed in HEK293 cells by scintillation counting; assay type: cell-based
[6] = Selectivity ratio of IC50 for human recombinant DAGLalpha over IC50 for african green monkey MAGL
[7] = organism: Homo sapiens; assay: Selectivity ratio of IC50 for human recombinant DAGLalpha over Ki for human recombinant CB1 receptor
[8] = organism: Homo sapiens; assay: Selectivity ratio of IC50 for human recombinant DAGLalpha over Ki for human recombinant CB2 receptor
[9] = Selectivity ratio of IC50 for human recombinant DAGLalpha over IC50 for rat brain membrane FAAH
[10] = Inhibition of ionomycin-induced stimulation of 2-AG biosynthesis in mouse N18TG2 cells at 0.3 uM; assay type: functional
Summary of the method: (§1)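 Confluent mouse N18TG2 neuroblastoma cells attached to dishes were incubated for 20 min at 37 °C in medium containing 3 µM ionomycin, with vehicle or test compound. The reaction was stopped with ice-cold methanol and lipids were extracted three times with CHCl₃. Lyophilized lipids were assayed for 2-AG by isotope-dilution LC-MS. Values are % change in 2-AG levels versus vehicle (means ± SEM, N = 3).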

[11] = Inhibition of ionomycin-induced stimulation of 2-AG biosynthesis in mouse N18TG2 cells at 1 uM; assay type: functional; summary of the method: as §1

Sequence of Cannabinoid receptor 1 (P21554 whole entry): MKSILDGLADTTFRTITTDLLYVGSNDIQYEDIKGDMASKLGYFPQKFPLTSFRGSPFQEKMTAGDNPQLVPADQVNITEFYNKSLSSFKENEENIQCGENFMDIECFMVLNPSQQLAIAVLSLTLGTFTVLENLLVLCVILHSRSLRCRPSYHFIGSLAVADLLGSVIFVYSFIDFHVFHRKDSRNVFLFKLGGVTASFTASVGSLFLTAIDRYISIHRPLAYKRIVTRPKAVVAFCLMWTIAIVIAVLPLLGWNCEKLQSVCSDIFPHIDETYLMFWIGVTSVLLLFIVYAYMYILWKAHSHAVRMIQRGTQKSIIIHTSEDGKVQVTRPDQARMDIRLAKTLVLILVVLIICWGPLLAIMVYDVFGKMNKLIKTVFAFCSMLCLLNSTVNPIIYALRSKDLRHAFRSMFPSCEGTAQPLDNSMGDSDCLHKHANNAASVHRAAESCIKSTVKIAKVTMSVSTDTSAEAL
Sequence of Cannabinoid receptor 2 (P34972 whole entry): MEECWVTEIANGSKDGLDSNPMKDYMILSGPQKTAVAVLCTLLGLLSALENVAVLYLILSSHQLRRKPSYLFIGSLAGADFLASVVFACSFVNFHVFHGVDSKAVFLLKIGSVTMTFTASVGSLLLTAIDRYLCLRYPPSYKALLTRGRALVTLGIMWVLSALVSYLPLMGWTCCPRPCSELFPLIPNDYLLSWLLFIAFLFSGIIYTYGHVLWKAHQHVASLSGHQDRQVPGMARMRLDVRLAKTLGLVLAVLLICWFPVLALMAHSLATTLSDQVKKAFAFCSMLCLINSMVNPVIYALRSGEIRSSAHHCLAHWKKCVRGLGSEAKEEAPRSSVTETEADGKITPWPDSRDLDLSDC

Row | SMILES | IC50 [1] [µM] | IC50 [2] [µM] | IC50 [3] [µM] | Ki [4] [µM] | Ki [5] [µM] | Ratio IC50 [6] | Ratio [7] | Ratio [8] | Ratio IC50 [9] | inhibition at 0.3 µM [10] [%] | inhibition at 1 µM [11] [%]
1 | CCCCCCCCCCC[C@@H](C[C@@H]1OC(=O)[C@H]1CCCCCC)OC(=O)[C@H](CC(C)C)NC(=O)OC(C)(C)C | > 25 | > 10 | > 50 | – | – | – | – | – | – | – | –
2 | CCCCCCCCCCC[C@@H](C[C@@H]1OC(=O)[C@H]1CCCCCC)OC(=O)CCNC=O | 0.6 | 0.4 | > 50 | 1.9 | 6.4 | – | – | – | – | – | –
3 | CCCCCCCCCCC[C@@H](C[C@@H]1OC(=O)[C@H]1CCCCCC)OC(=O)[C@@H](CC(C)C)NC=O | – | > 10 | – | – | – | – | – | – | – | – | –
4 | CCCCCCCCCCC[C@H](O)C[C@@H]1OC(=O)[C@H]1CCCCCC | 25 | > 10 | > 50 | – | – | – | – | – | – | – | –
5 | CCCCCCCCCCC[C@@H](C[C@@H]1OC(=O)[C@H]1CCCCCC)OC(=O)CCC(C)C | > 25 | > 10 | 10.4 | – | – | – | – | – | – | – | –
6 | CCCCCCCCCCC[C@@H](C[C@@H]1OC(=O)[C@H]1CCCCCC)OC(=O)[C@H](Cc1ccccc1)NC=O | 25 | > 10 | > 50 | – | – | – | – | – | – | – | –
7 | CCCCCCCCCCC[C@@H](C[C@@H]1OC(=O)[C@H]1CCCCCC)OC(=O)[C@H](CC(C)C)NC(=O)OCc1ccccc1 | > 25 | > 10 | > 50 | – | – | – | – | – | – | – | –
8 | CCCCCCCCCCC[C@@H](C[C@@H]1OC(=O)[C@H]1CCCCCC)OC(=O)[C@@H](N)CC(C)C | > 25 | > 10 | > 50 | – | – | – | – | – | – | – | –
9 | CCCCCCCCCCC[C@@H](C[C@@H]1OC(=O)[C@H]1CCCCCC)OC(=O)[C@H](C)NC=O | 0.043 | 1 | > 50 | 3.1 | > 10 | 23 | 23 | 23 | 23 | – | –
10 | CCCCCCCCCCC[C@@H](C[C@@H]1OC(=O)[C@H]1CCCCCC)OC(=O)[C@@H](NC=O)C(C)C | 0.035 | > 10 | > 50 | 5.7 | > 10 | 23 | 23 | 23 | 23 | – | –
11 | CCCCCCCCCCC[C@@H](C[C@@H]1OC(=O)[C@H]1CCCCCC)OC(=O)[C@@H]1CCC(=O)N1 | 0.1 | 3.5 | > 50 | 2.6 | > 10 | 15 | 15 | 15 | 15 | – | –
12 | CCCCCCCCCCC[C@@H](C[C@@H]1OC(=O)[C@H]1CCCCCC)OC(=O)[C@H](Cc1ccccc1)NC(=O)OCc1ccccc1 | > 25 | > 10 | > 50 | – | – | – | – | – | – | – | –
13 | CCCCCCCCCCC[C@@H](C[C@@H]1OC(=O)[C@H]1CCCCCC)OC(=O)[C@@H](CC(C)C)NC(=O)OCc1ccccc1 | > 25 | > 10 | > 50 | – | – | – | – | – | – | – | –
14 | CCCCCCCCCCC[C@@H](C[C@@H]1OC(=O)[C@H]1CCCCCC)OC(=O)[C@@H](NC(C)=O)C(C)C | 0.46 | > 10 | > 50 | 8.4 | > 10 | 15 | 15 | 15 | 15 | – | –
15 | CCCCCCCCCCC[C@@H](C[C@@H]1OC(=O)[C@H]1CCCCCC)OC(=O)CNC(=O)OCc1ccccc1 | > 25 | > 10 | > 50 | – | – | – | – | – | – | – | –
16 | CCCCCCCCCCC[C@@H](C[C@@H]1OC(=O)[C@H]1CCCCCC)OC(=O)[C@@H](NC(C)=O)[C@@H](C)CC | 0.43 | > 10 | 6.6 | 8.6 | > 10 | 15 | 15 | 15 | 15 | – | –
17 | CCCCCCCCCCC[C@@H](C[C@@H]1OC(=O)[C@H]1CCCCCC)OC(=O)[C@@H](NC=O)[C@@H](C)CC | 0.016 | > 10 | > 50 | 6 | > 10 | 23 | 23 | 23 | 23 | 57.3 | –
18 | CCCCCCCCCCC[C@@H](C[C@@H]1OC(=O)[C@H]1CCCCCC)OC(=O)[C@@H]1CCCN1C=O | 1.1 | > 10 | 3.4 | 1.7 | 7.4 | – | – | – | – | – | –
19 | CCCCCCCCCCC[C@@H](C[C@@H]1OC(=O)[C@H]1CCCCCC)OC(=O)[C@@H](N)Cc1ccccc1 | 25 | > 10 | > 50 | – | – | – | – | – | – | – | –
20 | CCCCCCCCCCC[C@@H](C[C@@H]1OC(=O)[C@H]1CCCCCC)OC(=O)CNC(C)=O | 0.8 | 1.7 | > 50 | 2.3 | > 10 | – | – | – | – | – | –
21 | CCCCCCCCCCC[C@@H](C[C@@H]1OC(=O)[C@H]1CCCCCC)OC(=O)[C@H](CC(C)C)NC=O [ORLISTAT] | – | > 10 | – | 2.5 | > 10 | – | – | – | – | – | 79.8

Source: ChEMBL document CHEMBL1142489, “Tetrahydrolipstatin analogues as modulators of endocannabinoid 2-arachidonoylglycerol metabolism” (J Med Chem, 2008)
